Consider three molecules from ChEMBL document CHEMBL4011632, “Design, Synthesis, and Evaluation of Thiazolidine-2,4-dione Derivatives as a Novel Class of Glutaminase Inhibitors” (J Med Chem, 2017).

The subject of data set [1] is Mus musculus. As to the kind of experiment: Toxicity in BALB/CAnN.Cg-Foxn1nu/CrlNarl mouse xenografted with human Aspc-1 cells assessed as loss in body weight at 25 to50 mg/kg, ip once daily administered for 5 days followed by 2 days without dosing for 68 days relative to control. The class given is organism-based, BALB/C. To be noted: in vivo, 1632 h.
Another data set concerns ASPC1. Put plainly: Synergistic cytotoxicity against human Aspc-1 cells assessed as reduction in cell viability at ED50 in presence of doxorubicin by MTS assay. The class given is functional. The procedure, abridged:
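AsPC-1 cells treated with compound combinations and viability read by MTS. Combination index at ED50, ED75 and ED90 calculated by the Chou−Talalay method. CI = 1 additive, <1 synergism, >1 antagonism. Representative of three independent experiments.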

The target in data set [2] is T1, Peroxisome proliferator-activated receptor gamma (Homo sapiens) (UniProt P37231).
T1 sequence (whole entry): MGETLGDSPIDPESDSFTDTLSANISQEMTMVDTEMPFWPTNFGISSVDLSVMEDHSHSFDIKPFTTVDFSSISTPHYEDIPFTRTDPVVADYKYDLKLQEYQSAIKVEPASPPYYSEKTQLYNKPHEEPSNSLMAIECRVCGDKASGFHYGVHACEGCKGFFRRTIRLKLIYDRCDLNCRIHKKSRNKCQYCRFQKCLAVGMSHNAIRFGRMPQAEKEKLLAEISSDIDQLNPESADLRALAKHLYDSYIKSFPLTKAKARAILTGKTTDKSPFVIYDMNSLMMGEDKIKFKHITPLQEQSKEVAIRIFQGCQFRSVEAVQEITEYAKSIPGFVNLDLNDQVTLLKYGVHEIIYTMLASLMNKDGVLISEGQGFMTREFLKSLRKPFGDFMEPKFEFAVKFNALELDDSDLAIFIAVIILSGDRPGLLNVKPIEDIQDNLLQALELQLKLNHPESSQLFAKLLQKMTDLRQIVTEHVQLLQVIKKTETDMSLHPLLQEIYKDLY
Put plainly: Transactivation of GAL4-DBD fused human PPARgamma LBD (199 to 477 residues) expressed in African green monkey CV1 cells after 18 to 24 hrs by luciferase reporter gene assay. The class given is cell-based.

The target in data set [3] is T2, Peroxisome proliferator-activated receptor alpha (Homo sapiens) (UniProt Q07869).
T2 sequence (whole entry): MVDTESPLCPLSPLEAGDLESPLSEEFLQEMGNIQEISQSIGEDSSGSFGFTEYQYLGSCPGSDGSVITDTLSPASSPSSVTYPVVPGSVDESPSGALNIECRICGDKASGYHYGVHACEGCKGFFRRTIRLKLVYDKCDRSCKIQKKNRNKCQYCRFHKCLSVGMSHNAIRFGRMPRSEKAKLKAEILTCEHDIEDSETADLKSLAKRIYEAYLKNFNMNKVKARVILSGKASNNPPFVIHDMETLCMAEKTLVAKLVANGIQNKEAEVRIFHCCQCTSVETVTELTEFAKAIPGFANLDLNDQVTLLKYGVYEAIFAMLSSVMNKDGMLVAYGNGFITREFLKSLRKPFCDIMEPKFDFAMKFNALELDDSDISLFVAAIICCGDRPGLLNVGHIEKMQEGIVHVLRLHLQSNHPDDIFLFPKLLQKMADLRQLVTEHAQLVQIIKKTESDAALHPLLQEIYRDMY
Put plainly: Transactivation of GAL4-DBD fused human PPARalpha LBD (193 to 469 residues) expressed in African green monkey CV1 cells after 18 to 24 hrs by luciferase reporter gene assay. The class given is cell-based.

Data set [4] addresses Glutaminase 1/2 (Homo sapiens) (UniProt O94925+Q9UI32). To be noted: 3.13 to 100 uM.
A short description of data set [5]: Inhibition of recombinant human His-tagged KGA S384A mutant expressed in Escherichia coli BL21(DE3)pLysS using glutamine substrate preincubated for 10 mins followed by substrate addition measured after 60 mins.
Data set [6] is filed under the species Homo sapiens. As to the kind of experiment: Selectivity ratio of IC50 for recombinant human His-tagged KGA R387A mutant expressed in Escherichia coli BL21(DE3)pLysS to IC50 for human His-tagged KGA (L123 to L669 residues) expressed in Escherichia coli BL21(DE3)pLysS.
A short description of data set [7]: Inhibition of recombinant human His-tagged KGA R387A mutant expressed in Escherichia coli BL21(DE3)pLysS using glutamine substrate preincubated for 10 mins followed by substrate addition measured after 60 mins.
Data set [8] is filed under the species Homo sapiens. Put plainly: Selectivity ratio of IC50 for recombinant human His-tagged KGA R387L mutant expressed in Escherichia coli BL21(DE3)pLysS to IC50 for human His-tagged KGA (L123 to L669 residues) expressed in Escherichia coli BL21(DE3)pLysS.
The nature of data set [9]: Inhibition of recombinant human His-tagged KGA K507A mutant expressed in Escherichia coli BL21(DE3)pLysS using glutamine substrate preincubated for 10 mins followed by substrate addition measured after 60 mins.
The species named for data set [10] is Homo sapiens. Put plainly: Selectivity ratio of IC50 for recombinant human His-tagged KGA S384A mutant expressed in Escherichia coli BL21(DE3)pLysS to IC50 for human His-tagged KGA (L123 to L669 residues) expressed in Escherichia coli BL21(DE3)pLysS.
The nature of data set [11]: Inhibition of recombinant human His-tagged KGA R387L mutant expressed in Escherichia coli BL21(DE3)pLysS using glutamine substrate preincubated for 10 mins followed by substrate addition measured after 60 mins.
Data set [12] deals with Mus musculus. Put plainly: Toxicity in BALB/CAnN.Cg-Foxn1nu/CrlNarl mouse xenografted with human Aspc-1 cells assessed as overt toxicity at 25 to 50 mg/kg, ip once daily administered for 5 days followed by 2 days without dosing for 43 days. The following applies: in vivo. The format is organism-based, BALB/C.
For data set [13], the system named is Mus musculus. As to the kind of experiment: Toxicity in BALB/CAnN.Cg-Foxn1nu/CrlNarl mouse xenografted with human Aspc-1 cells assessed as loss in body weight at 50 mg/kg, ip once daily administered for 5 days followed by 2 days without dosing for 43 days relative to control. The format is organism-based, BALB/C. To be noted: in vivo.
Data set [14] can be described thus: Oral bioavailability in Sprague-Dawley rat at 1 mg/kg by HPLC-MS analysis. The format is ADME, organism-based. The following applies: in vivo. The procedure, abridged: (§1)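 Male rats (330−380 g, 9−10 weeks old), jugular-vein cannulated 1 day before dosing, n = 3. Dosed iv in DMA/PEG400 (20%/80%, v/v) or po in 1% CMC/0.5% Tween-80. Blood (100 μL) drawn at 0, 2 min, 5 min (iv only), 15 and 30 min, and 1, 2, 4, 6, 8 and 24 h. Plasma measured by LC-MS/MS; parameters from noncompartmental analysis.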

Data set [15] in a line: AUC (0 to infinity) in Sprague-Dawley rat at 0.1 mg/kg, iv by HPLC-MS analysis. The format is ADME, organism-based. Set-up: dose 0.1 mg/kg, time infinity, route intravenous. The following applies: in vivo. The procedure, abridged:
as §1

Active and inactive are the calls of the source. The calls are words filed in the database; no cut-off is given here.

Sequence of Glutaminase 1/2 (Homo sapiens) (O94925 whole entry, looked up): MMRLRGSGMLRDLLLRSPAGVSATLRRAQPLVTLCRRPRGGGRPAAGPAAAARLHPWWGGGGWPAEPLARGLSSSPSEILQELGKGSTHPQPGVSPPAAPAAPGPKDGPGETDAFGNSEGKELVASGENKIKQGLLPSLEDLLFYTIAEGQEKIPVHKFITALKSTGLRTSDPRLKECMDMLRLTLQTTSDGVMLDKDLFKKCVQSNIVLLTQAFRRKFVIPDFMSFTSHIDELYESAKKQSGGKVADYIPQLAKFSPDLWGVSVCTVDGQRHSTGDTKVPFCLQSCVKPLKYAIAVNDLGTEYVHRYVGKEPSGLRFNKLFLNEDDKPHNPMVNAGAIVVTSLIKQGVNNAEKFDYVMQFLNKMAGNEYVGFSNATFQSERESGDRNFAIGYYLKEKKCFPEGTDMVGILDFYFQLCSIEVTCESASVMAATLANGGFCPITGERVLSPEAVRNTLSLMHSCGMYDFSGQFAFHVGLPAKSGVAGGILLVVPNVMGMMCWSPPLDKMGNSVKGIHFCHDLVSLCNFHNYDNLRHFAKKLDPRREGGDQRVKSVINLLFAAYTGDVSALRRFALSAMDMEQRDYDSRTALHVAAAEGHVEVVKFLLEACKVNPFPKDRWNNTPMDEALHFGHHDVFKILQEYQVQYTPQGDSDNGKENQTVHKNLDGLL
Sequence of Glutaminase 1/2 (Homo sapiens) (Q9UI32 whole entry, looked up): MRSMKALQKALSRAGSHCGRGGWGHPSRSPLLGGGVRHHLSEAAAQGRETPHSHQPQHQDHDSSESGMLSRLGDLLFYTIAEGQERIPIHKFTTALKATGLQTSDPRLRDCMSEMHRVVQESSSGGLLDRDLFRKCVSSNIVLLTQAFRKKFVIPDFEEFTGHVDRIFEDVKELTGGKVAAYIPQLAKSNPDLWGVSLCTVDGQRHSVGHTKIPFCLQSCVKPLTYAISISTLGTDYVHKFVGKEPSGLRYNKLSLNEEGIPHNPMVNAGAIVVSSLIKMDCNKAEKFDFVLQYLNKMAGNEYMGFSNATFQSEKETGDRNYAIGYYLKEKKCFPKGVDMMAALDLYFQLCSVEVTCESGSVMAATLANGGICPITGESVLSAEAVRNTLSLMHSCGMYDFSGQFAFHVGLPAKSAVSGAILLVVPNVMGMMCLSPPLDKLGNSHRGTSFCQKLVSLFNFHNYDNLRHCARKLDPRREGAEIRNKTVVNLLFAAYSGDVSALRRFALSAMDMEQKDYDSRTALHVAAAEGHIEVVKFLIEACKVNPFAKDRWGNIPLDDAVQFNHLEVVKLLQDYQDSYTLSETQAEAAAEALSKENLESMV

With `O=C1NC(=O)/C(=C/c2ccc(-c3ccc(-n4c(-c5cccs5)cc(/C=C5\SC(=O)NC5=O)c4-c4cccs4)cc3)cc2)S1`, the Activity in the data set on Mus musculus [1] is given as > 10%. The CI in the data set with ASPC1 is on record as 0.45 - 0.68. In addition, the outcome in [2] and in data set [3] was inactive. Also, the inhibition entry in [4] was “Active”.
Turning to `Cc1cc(/C=C2\SC(=O)NC2=O)c(C)n1-c1ccc(-c2ccc(/C=C3\SC(=O)NC3=O)c(Cl)c2)cc1`, the half-inhibitory concentration (IC50) was 87 nM in data set [5], 10900 nM in data set [7], 269 nM in data set [9] and 770 nM in data set [11]. For the same molecule, the Ratio IC50 in the data set listed under Homo sapiens [6] is 191; in the data set listed under Homo sapiens [8] it was 13.5; in the data set listed under Homo sapiens [10] it was 1.5. Further, the outcome in data set [2] and in [3] was inactive.
As to `Cc1cc(/C=C2\SC(=O)NC2=O)c(C)n1-c1ccc(-c2ccc(/C=C3\SC(=O)NC3=O)cc2)cc1`, the Activity entry in the data set with Mus musculus [12] is “Non-Toxic”; in the data set with Mus musculus [13], > 10%. For the same molecule, the half-inhibitory concentration (IC50) in data set [5] is 361 nM; in [7], > 50000 nM; in data set [9], 1040 nM; in data set [11], 1270 nM. Further, the Ratio IC50 was > 490 in the data set filed under Homo sapiens [6], 12.5 in the data set listed under Homo sapiens [8] and 3.5 in the data set filed under Homo sapiens [10]. For the same molecule, the CI in the data set on ASPC1 is on record as 0.45 - 0.68. Besides, the bioavailability in data set [14] is 1%. In data set [15], this molecule showed a total exposure AUC(0-inf) of 3410 ng·h/mL.
